This series deals with MS2 coat protein. The experiment in a line: apparent Kd, MS2 coat protein; higher = weaker binding; RNA-MaP array; tryptophan 2.4 mM where present. In outline: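 Each design was made on Illumina sequencing-chip clusters by stalled E. coli RNA polymerase and titrated with SNAP-549-labelled MS2 coat protein from 0.7 or 1.5 nM, doubling to 3 µM, in the absence and then the presence of constant ligand. The buffer was 100 mM Tris-HCl pH 7.5, 80 mM KCl, 4 mM MgCl2, BSA, DTT, yeast tRNA and Tween-20. The apparent Kd is the median of filtered per-cluster fits of binding curves, with green signal normalised to red-channel RNA signal and control-cluster median Fmax.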

Setting [1] is: designed as: ON switch for tryptophan, no ligand.
Where [2] appears, read: ligand present: tryptophan, designed as: ON switch for tryptophan.
[3] abbreviates: designed as: OFF switch for tryptophan, no ligand.
Where [4] appears, read: ligand present: tryptophan, designed as: OFF switch for tryptophan.

Take “GAUACUAUGAAAGUAGUAUCUACGUGUUGACGAGGACCGGUACGGCCGCCACUCGACAUGAGGAUCACCCAUGUAUAGAAUAUGU”: the “apparent Kd” value reads like this: under setting [1], 0.0206 µM; under setting [2], 0.0148 µM.

“GGUUACUCUACGGCCGCCACUGUAAUGUAAAGAUUCCUGUACAUGACAUGAGGAUCACCCAUGUGCAGGACCGGGUAGUGUAACC”: the “apparent Kd” value under setting [1] came to 0.194 µM and the “apparent Kd” value under setting [2] came to 0.0526 µM.

For the sequence “AAUCAUGAAAACAUGACAUGAGGAUCACUCCGAGGACCGGUACGGCCGCCACUCGCGAGGAGGCGGACAUGAGGAUCACCCAUGU”, the “apparent Kd” value under setting [1] was determined as 0.254 µM and the “apparent Kd” value under setting [2] was 0.0663 µM.

For the sequence “GGUUACUCUACGGCCGCCACUGAACAUGAGGAUCACCCAUGUAAUGUUCAGACGUCUUUAGACGACAGGACCGGGUAGUGUAACC”, the “apparent Kd” value reads like this: under setting [1], 0.178 µM; under setting [2], 0.151 µM.

Turning to “UAAUAAGUACCGGUUCUCAGAUCCUCAUGUCGAGGACCGGUACGGCCGCCACUCGAAACAUGAGGAUCACCCAUGUAAUAAUAAU”, the “apparent Kd” value by setting is: under setting [3], 0.0362 µM; under setting [4], 0.0317 µM.

“AUUCAUGGAAACAUGACAUACAUUACCGGUCGAGGACCGGUACGGCCGCCACUCGGUUGGUGGCACAUGAGGAUCACCCAUGUUA”: the “apparent Kd” value under setting [1] was 0.0268 µM and the “apparent Kd” value under setting [2] was 0.0267 µM.

In the case of “GCGACCCUGAGAUCCUGCGUAACGUGAACACGAGGACCGGUACGGCCGCCACUCGAGAGAACAUGAGGAUCACCCAUGUCUGAGC”, the “apparent Kd” value reads like this: under setting [3], 0.0204 µM; under setting [4], 0.0222 µM.

As to “CCUAUGCAGUCGGCCGCCACUGAACAUGAGGAUCACCCAUGUAUAUAAAGAUCCUGAUAUAAUAACAGGACCGGGACUGUAUAGG”, the “apparent Kd” value was 0.0597 µM under setting [3] and 0.157 µM under setting [4].

As for “AUGGAGACCUCGGCCGCCACUCUCCAUGAGGAUCUCCCAUGUAACAUGAGGAUCACCCAUGUGCUGAGGACCGGGAGGUCCUGAA”, the “apparent Kd” value is 0.0106 µM under setting [1] and 0.012 µM under setting [2].

For the sequence “AUGGAGACCUCGGCCGCCACUCUCCAUGAGGAUCUCCCAUGUAACAUGAGGAUCACCCAUGUACUGAGGACCGGGAGGUCCUUGA”, the “apparent Kd” value by setting is: under setting [1], 0.0099 µM; under setting [2], 0.0108 µM.

Turning to “UUCUUUAAGUCGGCCGCCACUGAAACAUGAGGAUCACCCAUGUAAAUUUGGGAGUAGGUAUAUUACAGGACCGGGACUAUAGUAA”, the “apparent Kd” value by setting is: under setting [3], 0.03 µM; under setting [4], 0.0548 µM.

For the sequence “UUGCCCAGUACGGCCGCCACUGUGUGCAGGGAACCCAGGUCCACAUGAGGAUCACCCAUGUACAGCAGGACCGGGUACUUGCAAU”, the “apparent Kd” value reads like this: under setting [3], 0.00903 µM; under setting [4], 0.0117 µM.

On to “AAUGUAUGCCACAUGAGGAUCACCCAUGUGCGAGGACCGGUACGGCCGCCACUCGGUCGGUGGUUAAUGAAGAUAUACAAUAAUG”, for which the “apparent Kd” value runs as follows: under setting [3], 0.0115 µM; under setting [4], 0.0155 µM.

Turning to “GGAUGGAACUCGGCCGCCACUGGUGAUCCUAAUGUACAUGAGGAUCACCCAUGUACAUGAGAAGAUAGGACCGGGAGAUAACAUG”, the “apparent Kd” value worked out at 0.0277 µM under setting [1] and 0.0198 µM under setting [2].

Regarding “UCGGACAUGAGGAUCACCCAUGUAAAUCCUCGAGGACCGGUACGGCCGCCACUCGAACGAGUGGCACGCGAGUGCGCACUCGCGU”, the “apparent Kd” value is, setting by setting: under setting [1], 0.0309 µM; under setting [2], 0.0277 µM.

For “AAUAAACAUGAGGAUCACCCAUGUUGUUGACGAGGACCGGUACGGCCGCCACUCGACAUGAGGAUCACCCAUGUUGUCACAUGAG”, the “apparent Kd” value under setting [1] was found to be 0.18 µM and the “apparent Kd” value under setting [2] worked out at 0.151 µM.

For “GAUAUGGAAACAUGUCAGAUCCUUACCGGUCGAGGACCGGUACGGCCGCCACUCGAAAACGAGGAACAUGAGGAUCACCCAUGUA”, the “apparent Kd” value came to 0.0497 µM under setting [3] and 0.0875 µM under setting [4].

With “AAAUGUACGUCGGCCGCCACUGCGCUGAAGACAGUCACAUGAGGAUCACCCAUGUACGACAAGGGUAGGACCGGGAUGUGAGGGU”, the “apparent Kd” value worked out at 0.0914 µM under setting [1] and 0.0447 µM under setting [2].

As to “UUACAUGAGGAUCACCCAUGUUUACUAUGUCGAGGACCGGUACGGCCGCCACUCGUAUUUGAUGAUUUAGGUGCCACAAGUUAUU”, the “apparent Kd” value was found to be 0.0212 µM under setting [3] and 0.0205 µM under setting [4].

For the sequence “AGAAUAUAGUCGGCCGCCACUCUACAAACAUGAGGAUCACCCAUGUUCACAUAGUGGAAACACAUGAGGACCGGGACAUAGGCAU”, the “apparent Kd” value by setting is: under setting [1], 0.0156 µM; under setting [2], 0.0142 µM.

For “AUGCAUAGCACGGCCGCCACUCCAUGUAAACAUGAGGAUCACCCAUGUAAUUUGGAUGUUUUAUAGAGGACCGGGUGAAAUGCAA”, the “apparent Kd” value under setting [3] amounted to 0.00888 µM and the “apparent Kd” value under setting [4] is 0.0151 µM.

On to “GGUAUGUAUUCGGAAACGAAUGCAUACCAACGAGGACCGGUACGGCCGCCACUCGGCCGUGAUCAACAUGAGGAUCACCCAUGUA”, for which the “apparent Kd” value is, setting by setting: under setting [3], 0.0158 µM; under setting [4], 0.0268 µM.

Turning to “UAACAUGAGGAUCACCCAUGUAUACUAAGUCGAGGACCGGUACGGCCGCCACUCGAACUUCAAGAAUAGGCGGUAAAUGUAAGUA”, the “apparent Kd” value stood at 0.0115 µM under setting [3] and 0.0133 µM under setting [4].

Turning to “UGUCGGCGUAAGUUGGCAUGUCUUGCUGGUCGAGGACCGGUACGGCCGCCACUCGAUCCUUCGCACAUGAGGAUCACCCAUGUUG”, the “apparent Kd” value under setting [1] came to 0.0183 µM and the “apparent Kd” value under setting [2] turned out to be 0.0171 µM.

Turning to “GUCUUGGGAUCGGCCGCCACUACAUGAGGAUCACCCAUGUGGACAAAUAGGGUUUUUAAGCUCGGUAGGACCGGGAUUCGGACAU”, the “apparent Kd” value by setting is: under setting [3], 0.0129 µM; under setting [4], 0.0569 µM.

Regarding “CCUAUGCAGUCGGCCGCCACUGAUAAAGUUAUCUUUACCUCAGAAACAUGAGGAUCACCCAUGUACAGGACCGGGACUGUAUAGG”, the “apparent Kd” value reads like this: under setting [3], 0.0127 µM; under setting [4], 0.0198 µM.

Consider “AACAUGAGGAUCACCCAUGUCCUCAUGAUUCGAGGACCGGUACGGCCGCCACUCGGUCCUCGCGAGGAGGAGUCAAAGACUCCAA”, for which the “apparent Kd” value reads like this: under setting [1], 0.178 µM; under setting [2], 0.393 µM.

The term apparent Kd denotes the concentration giving half-maximal binding under the conditions of the assay.
